Experimental data pooled from the literature.
CDK17: Cyclin-dependent kinase 17 (CDK17, Homo sapiens, UniProt Q00537)
CDK17 with cyclin Y: Cyclin-dependent kinase 17, with cyclin Y (CDK17, Homo sapiens, UniProt Q00537)

`CCC1(CC)NC(=O)c2c(c3ccc(Cl)c(Cl)c3n2C)C1C#N` (stereo not drawn) has a ΔTm of 0.7 °C (CDK17; thermal stability; DSF; 10 µM).
`O=C(Nc1cnn(-c2csc(C(=O)NC3COC3)c2)c1)Nc1c(F)cccc1Cl` has a remaining activity of 96% (CDK17 with cyclin Y; enzyme activity; inhibitor; 5 µM).
With `COc1cccc2c(NCc3ccccc3)nc(-n3c(N)nc4ccccc43)nc12` the inhibition was -40.2% (CDK17; target engagement in cells; inhibitor; chemoproteomics; 20 mM).
`Cn1c2c(c3ccc(Cl)c(Cl)c31)C(C#N)C(C)(C)NC2=O` (stereo not drawn) gave a ΔTm of 1.1 °C (CDK17; thermal stability; DSF; 10 µM).
For `CCCOc1ccc([C@H]2[C@H](C(=O)O)[C@@H](c3ccc4c(c3)OCO4)CN2CC(=O)Nc2c(CC)cccc2CC)cc1`, the remaining binding was 91% (CDK17; cell-free assay; competition with immobilised ligand; 1 µM).
`CCN1CCC2(CC1)NC(=O)c1c(c3ccc(Cl)c(Cl)c3n1C)C2C#N` (racemic) has a ΔTm of 0 °C (CDK17; thermal stability; DSF; 10 µM).
The remaining signal of `Nc1ncnc2occ(-c3ccc(NC(=O)Nc4cc(C(F)(F)F)ccc4F)cc3)c12` is reported as 0.4% (CDK17; cell-free assay; inhibitor; 20 µM).
With `Cc1ccc(C(=O)NCc2ccsc2)cc1C#Cc1cn(C(C)C)c2ncnc(N)c12` the activity vs control was 104% (CDK17 with cyclin Y; enzyme activity; inhibitor; 1 µM).
`O=C(Nc1cnc(Oc2ccc(F)cc2)nc1)N1CCc2ncccc2[C@@H]1c1ccc(F)cc1` gave a remaining binding of 97% (CDK17; cell-free assay; competition with immobilised ligand; 1 µM).
`CCCCNc1ncc2c(-c3ccc(F)cc3)nn(C[C@H]3CC[C@H](N)CC3)c2n1` has an inhibition of 41.7% (CDK17; target engagement in cells; inhibitor; chemoproteomics; 20 mM).
The remaining binding of `Cc1nccc(COC(=O)N2C[C@@H]3[C@@H](CNC(=O)c4ccc5[nH]nnc5c4)[C@@H]3C2)n1` is reported as 90% (CDK17; cell-free assay; competition with immobilised ligand; 1 µM).
With `CN(CCCC(F)(F)F)c1nccc(-c2cnn3ncccc23)n1` the remaining binding was 90% (CDK17; binding; 1 µM).
